Test results published in ChEMBL document CHEMBL1123571, “[(6,7-Dichlorobenzo[b]thien-5-yl)oxy]acetic acids and 1,1-dioxides. 1. A structurally novel class of diuretics with hypotensive activity” (1987).
Where “and” joins values, the source holds several entries; their conditions need not be identical. Equal entries are not always repeated.

What was measured:
Rattus norvegicus [1] = assay: Hypotensive activity was determined in Spontaneously hypertensive rats (SHR) and initial blood pressure was determined at 50 mg/kg oral dose; type: functional
Mus musculus [2] = assay: Diuretic activity in saline loaded mice, activity is expressed as the sodium present in urine as mean milli equivalent/kg per 5 hr at 64 mg/kg oral dose; type: functional
Procedure, shortened: (§1)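 Male CD-1 mice (18–24 g), 10 per treatment group, housed five per metabolic cage. Compound was given orally in 1% saline at 10 mL/kg, with a vehicle control group. Pooled urine was analysed for sodium by flame photometry. Values are mean mequiv/kg over 0–5 h.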

Rattus norvegicus [3] = assay: Hypotensive activity was determined in Spontaneously hypertensive rats (SHR) and peak decrease in systolic blood pressure on third day,2h post administration of 50 mg/kg oral dose was determined; type: functional, Artery
Procedure, shortened: (§2)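 Okamoto-Aoki spontaneously hypertensive rats were dosed orally every day with compound suspended in distilled water with Tween 80. Systolic BP was taken by tail-cuff plethysmography on day 1 (predose, 2 h), day 3 (predose, 2 h) and day 5 (predose, 2 and 4 h). The value is the peak fall at day 3, 2 h postdose, ± SEM. Four rats were used in the screen and 4–8 per dose in dose-response.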

Rattus norvegicus [4] = assay: Hypotensive activity was determined in Spontaneously hypertensive rats (SHR) and peak decrease in systolic blood pressure on third day,2h post administration of 3 mg/kg oral dose was determined; type: functional, Artery; procedure, shortened: as §2
Rattus norvegicus [5] = assay: Hypotensive activity was determined in Spontaneously hypertensive rats (SHR) and initial blood pressure was determined at 30 mg/kg oral dose; type: functional
Rattus norvegicus [6] = assay: Hypotensive activity was determined in Spontaneously hypertensive rats (SHR) and peak decrease in systolic blood pressure on third day,2h post administration of 30 mg/kg oral dose was determined; type: functional, Artery; procedure, shortened: as §2
Rattus norvegicus [7] = assay: Hypotensive activity was determined in Spontaneously hypertensive rats (SHR) and initial blood pressure was determined at 3 mg/kg oral dose; type: functional
Mus musculus [8] = assay: Compound was tested for diuretic activity in saline loaded mice, activity is expressed as the sodium present in urine as mean milli equivalent/kg per 5 hr at 16 mg/kg oral dose; type: functional; procedure, shortened: as §1
Mus musculus [9] = assay: Compound was tested for diuretic activity in saline loaded mice, activity is expressed as the sodium present in urine as mean milli equivalent/kg per 5 hr at 128 mg/kg oral dose; type: functional; procedure, shortened: as §1
Mus musculus [10] = assay: Compound was tested for diuretic activity in saline loaded mice, activity is expressed as the sodium present in urine as mean milli equivalent/kg per 5 hr at 32 mg/kg oral dose; type: functional; procedure, shortened: as §1
Rattus norvegicus [11] = assay: Hypotensive activity was determined in Spontaneously hypertensive rats (SHR) and peak decrease in systolic blood pressure on third day,2h post administration of 10 mg/kg oral dose was determined; type: functional, Artery; procedure, shortened: as §2
Rattus norvegicus [12] = assay: Hypotensive activity was determined in Spontaneously hypertensive rats (SHR) and initial blood pressure was determined at 10 mg/kg oral dose; type: functional
Rattus norvegicus [13] = assay: Hypotensive activity was determined in Spontaneously hypertensive rats (SHR) and initial blood pressure was determined at 1 mg/kg oral dose; type: functional
Rattus norvegicus [14] = assay: Hypotensive activity was determined in Spontaneously hypertensive rats (SHR) and peak decrease in systolic blood pressure on third day,2h post administration of 1 mg/kg oral dose was determined; type: functional, Artery; procedure, shortened: as §2
Rattus norvegicus [15] = assay: Hypotensive activity was determined in Spontaneously hypertensive rats (SHR) and initial blood pressure was determined at 25 mg/kg oral dose; type: functional
Rattus norvegicus [16] = assay: Hypotensive activity was determined in Spontaneously hypertensive rats (SHR) and peak decrease in systolic blood pressure on third day,2h post administration of 25 mg/kg oral dose was determined; type: functional, Artery; procedure, shortened: as §2
Rattus norvegicus [17] = assay: Hypotensive activity after 50 mg/kg oral dose in rats (Change in blood pressure after treatment (day/hours)); type: functional
Procedure, shortened: (§3)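 Grollman renal hypertension (one kidney, one wrap) in male Sprague-Dawley rats. Under pentobarbital (50 mg/kg ip) the right kidney was removed and silk sutures were tied around both poles of the left kidney. After 3 weeks, rats with systolic BP >150 mmHg were selected. Oral dosing followed. Systolic BP was measured by tail-cuff plethysmography as day/hour readings, and the change was taken against the initial pressure.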

Rattus norvegicus [18] = organism: Rattus norvegicus; assay: Initial blood pressure before treatment; type: functional; procedure, shortened: as §3
Rattus norvegicus [19] = organism: Rattus norvegicus; assay: Change in blood pressure (Initial blood pressure- Post drug blood pressure); type: functional; procedure, shortened: as §3
Rattus norvegicus [20] = assay: Hypotensive activity after 10 mg/kg oral dose in rats (Change in blood pressure after treatment (day/hours)); type: functional; procedure, shortened: as §3

Structure (SMILES)	Initial blood pressure (Rattus norvegicus [1]) [mmHg]	mequiv of Na+/kg (Mus musculus [2])	Change in BP (Rattus norvegicus [3]) [mmHg]	further results
CCC(=O)c1cc2cc(OCC(=O)O)c(Cl)c(Cl)c2s1	173	1.18 0-5h	-1	–
O=C(O)COc1cc2cc(C3CCCCC3)sc2c(Cl)c1Cl	178	1.6 0-5h	2	–
C=C(CC)C(=O)c1ccc(OCC(=O)O)c(Cl)c1Cl [ETHACRYNIC ACID]	–	4.14 0-5h	–	–
O=C(O)COc1cc2c(c(Cl)c1Cl)S(=O)(=O)C(C1CCCCC1)=C2	202	1.25 0-5h	-43	Change in BP (Rattus norvegicus [4]): -32 mmHg; Initial blood pressure (Rattus norvegicus [5]): 167 mmHg; Change in BP (Rattus norvegicus [6]): -30 mmHg; Initial blood pressure (Rattus norvegicus [7]): 187 mmHg
CC(O)c1cc2cc(OCC(=O)O)c(Cl)c(Cl)c2s1 (stereo unspecified)	183	2.86 0-5h	-7	–
CC1=Cc2cc(OCC(=O)O)c(Cl)c(Cl)c2S1(=O)=O	180	4.34 0-5h	-25	mequiv of Na+/kg (Mus musculus [8]): 1.33 0-5h; mequiv of Na+/kg (Mus musculus [9]): 6.36 0-5h; mequiv of Na+/kg (Mus musculus [10]): 2.11 0-5h
O=C(O)COc1cc2c(c(Cl)c1Cl)S(=O)(=O)C1=C2CCCC1	179	0 0-5h	-8	–
CC(C)c1cc2cc(OCC(=O)O)c(Cl)c(Cl)c2s1	179	2.52 0-5h	-41	Initial blood pressure (Rattus norvegicus [5]): 195 mmHg; Change in BP (Rattus norvegicus [11]): -14 mmHg; mequiv of Na+/kg (Mus musculus [8]): 1.24 0-5h; Change in BP (Rattus norvegicus [6]): -32 mmHg; mequiv of Na+/kg (Mus musculus [10]): 1.64 0-5h; Initial blood pressure (Rattus norvegicus [12]): 178 mmHg
Cc1csc2c(Cl)c(Cl)c(OCC(=O)O)cc12	203	0.8 0-5h	-12	–
O=C(O)COc1cc2cc(C3CCCC3)sc2c(Cl)c1Cl	193	1.3 0-5h	-31	–
O=C(O)COc1cc2ccsc2c(Cl)c1Cl	201	1 0-5h	2	–
CC(O)C1=Cc2cc(OCC(=O)O)c(Cl)c(Cl)c2S1(=O)=O (stereo unspecified)	176	0.43 0-5h	-9	–
CCCCC1=Cc2cc(OCC(=O)O)c(Cl)c(Cl)c2S1(=O)=O	185	2.42 0-5h	-24	–
CCC(O)c1cc2cc(OCC(=O)O)c(Cl)c(Cl)c2s1 (stereo unspecified)	166	3.89 0-5h	-22	–
O=C(O)COc1cc2c3c(sc2c(Cl)c1Cl)CCCC3	177	0.45 0-5h	-12	–
Cc1cc2cc(OCC(=O)O)c(Cl)c(Cl)c2s1	215	1.16 0-5h	-51	Change in BP (Rattus norvegicus [4]): -37 mmHg; Initial blood pressure (Rattus norvegicus [13]): 177 mmHg; Change in BP (Rattus norvegicus [11]): -33 mmHg; Initial blood pressure (Rattus norvegicus [7]): 173 mmHg; Change in BP (Rattus norvegicus [14]): -42 mmHg; Initial blood pressure (Rattus norvegicus [12]): 196 mmHg
CC(C)Cc1cc2cc(OCC(=O)O)c(Cl)c(Cl)c2s1	176	1.29 0-5h	4	–

Structure (SMILES)	Initial blood pressure (Rattus norvegicus [1]) [mmHg]	mequiv of Na+/kg (Mus musculus [2])	Change in BP (Rattus norvegicus [3]) [mmHg]	further results
O=C(O)COc1cc2cc(CO)sc2c(Cl)c1Cl	199	1.23 0-5h	-5	–
O=C(O)COc1cc2c(c(Cl)c1Cl)S(=O)(=O)C=C2	201	0.33 0-5h	-3	–
Cc1sc2c(Cl)c(Cl)c(OCC(=O)O)cc2c1C	192	0.13 0-5h	-37	–
O=C(O)COc1ccc(C(=O)c2cccs2)c(Cl)c1Cl [TICRYNAFEN]	200	3.31 0-5h	-14	–
CCc1cc2cc(OCC(=O)O)c(Cl)c(Cl)c2s1	–	2.07 0-5h	–	Change in BP (Rattus norvegicus [11]): -21 mmHg; mequiv of Na+/kg (Mus musculus [8]): 0.74 0-5h; Initial blood pressure (Rattus norvegicus [15]): 176 mmHg; mequiv of Na+/kg (Mus musculus [10]): 1.51 0-5h; Change in BP (Rattus norvegicus [16]): -13 mmHg; Initial blood pressure (Rattus norvegicus [12]): 185 mmHg
O=C(O)COc1cc2c(c(Cl)c1Cl)S(=O)(=O)C(C1CCCC1)=C2	180	1.79 0-5h	-17	–
NS(=O)(=O)c1cc2c(cc1Cl)NCNS2(=O)=O [HYDROCHLOROTHIAZIDE]	188	–	-26	Post drug blood pressure (Rattus norvegicus [17]): 156 mmHg and 133 mmHg and 148 mmHg and 150 mmHg; Initial blood pressure (Rattus norvegicus [18]): 168 mmHg; Delta blood pressure (Rattus norvegicus [19]): -18 mmHg [middle of 4 runs]
CCC1=Cc2cc(OCC(=O)O)c(Cl)c(Cl)c2S1(=O)=O	213	3.35 0-5h	-8	mequiv of Na+/kg (Mus musculus [8]): 0.66 0-5h; mequiv of Na+/kg (Mus musculus [9]): 6.51 0-5h; mequiv of Na+/kg (Mus musculus [10]): 1.84 0-5h
CC(C)(O)c1cc2cc(OCC(=O)O)c(Cl)c(Cl)c2s1	193	4.4 0-5h	-25	mequiv of Na+/kg (Mus musculus [8]): 0.53 0-5h; mequiv of Na+/kg (Mus musculus [9]): 6.24 0-5h; mequiv of Na+/kg (Mus musculus [10]): 2.21 0-5h
CC(C)CC1=Cc2cc(OCC(=O)O)c(Cl)c(Cl)c2S1(=O)=O	176	3.24 0-5h	-14	–
CCCc1cc2cc(OCC(=O)O)c(Cl)c(Cl)c2s1	181	1.74 0-5h	-1	–
CC(C)C1=Cc2cc(OCC(=O)O)c(Cl)c(Cl)c2S1(=O)=O	192	2.58 0-5h	-33	mequiv of Na+/kg (Mus musculus [9]): 5.32 0-5h; mequiv of Na+/kg (Mus musculus [10]): 0.88 0-5h
CC1=C(C)S(=O)(=O)c2c1cc(OCC(=O)O)c(Cl)c2Cl	165	0.92 0-5h	-17	–
CC(=O)c1cc2cc(OCC(=O)O)c(Cl)c(Cl)c2s1	199	1.16 0-5h	-28	–
CCCC1=Cc2cc(OCC(=O)O)c(Cl)c(Cl)c2S1(=O)=O	–	3.13 0-5h	–	Change in BP (Rattus norvegicus [4]): -52 mmHg; Initial blood pressure (Rattus norvegicus [5]): 202 mmHg; mequiv of Na+/kg (Mus musculus [8]): 1.06 0-5h; Change in BP (Rattus norvegicus [6]): -64 mmHg; mequiv of Na+/kg (Mus musculus [9]): 4.99 0-5h; Initial blood pressure (Rattus norvegicus [7]): 205 mmHg; Post drug blood pressure (Rattus norvegicus [20]): 135 mmHg and 156 mmHg and 153 mmHg and 167 mmHg; mequiv of Na+/kg (Mus musculus [10]): 1.79 0-5h; Initial blood pressure (Rattus norvegicus [18]): 166 mmHg
CCCCc1cc2cc(OCC(=O)O)c(Cl)c(Cl)c2s1	173	0.88 0-5h	-47	Initial blood pressure (Rattus norvegicus [5]): 173 mmHg; Change in BP (Rattus norvegicus [11]): -17 mmHg; Change in BP (Rattus norvegicus [6]): -16 mmHg; Initial blood pressure (Rattus norvegicus [12]): 171 mmHg
